Bioassay records deposited in PubChem BioAssay by several laboratories.
A selection: hits, their analogues and other compounds. The true share with any hit is near 3.4%.
VIM-2 inhibitor: blocks Pseudomonas aeruginosa VIM-2 metallo-beta-lactamase; purified VIM-2, nitrocefin hydrolysis, epi-absorbance fluorescence; inhibition, % at 5.6 µM; actives 0.89% (n = 290,000); AID 1527;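 active means inhibition above the mean of all tested compounds plus 3 SD, cutoff set per screening run, cut at about 7.5% in these data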;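 further: red hydrolysis product quenches plate fluorescence so inhibitors raise well fluorescence; 0% = enzyme with DMSO and 100% = DMSO without enzyme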
MEKK2 WT-MEK5: raises or lowers MEK5 binding to wildtype human MEKK2 PB1 domain; actives 1.1% (n = 290,000); bead flow cytometry, Alexa488-MEK5 binding to MEKK2 WT; actives lie on both sides; binding response (% of control), % at 10 µM; Q9Y2U5; in the data active means binding response below about 67% or above about 130%
MEKK2mut PB1 HTS: signal of MEK5 binding to mutant human MEKK2 PB1 domain; AID 1530; percent response, % at 10 µM; bead flow cytometry, Alexa488-MEK5 binding to MEKK2 mutant; actives 0.35% (n = 290,000); in the data active means percent response above about 24%, passing the limit was not always enough
MEKK3 PB1 HTS: raises or lowers MEK5 binding to the human MEKK3 PB1 domain | Q99759 | bead-based flow cytometry, Alexa488-MEK5 binding to MEKK3; actives lie on both sides; 0 = blocked by unlabeled MEK5, 100 = vehicle | binding response (% of control), % at 10 µM | actives 1.4% (n = 290,000) | AID 1529;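 active means binding response more than 3 SD above or below the average of its plate-row segment, actives on both sides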;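 further: Alexa488 bead fluorescence after subtracting the streptavidin-only scavenger bead signal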
Target sequence (Q99759 whole entry, looked up, the tested form may be a part): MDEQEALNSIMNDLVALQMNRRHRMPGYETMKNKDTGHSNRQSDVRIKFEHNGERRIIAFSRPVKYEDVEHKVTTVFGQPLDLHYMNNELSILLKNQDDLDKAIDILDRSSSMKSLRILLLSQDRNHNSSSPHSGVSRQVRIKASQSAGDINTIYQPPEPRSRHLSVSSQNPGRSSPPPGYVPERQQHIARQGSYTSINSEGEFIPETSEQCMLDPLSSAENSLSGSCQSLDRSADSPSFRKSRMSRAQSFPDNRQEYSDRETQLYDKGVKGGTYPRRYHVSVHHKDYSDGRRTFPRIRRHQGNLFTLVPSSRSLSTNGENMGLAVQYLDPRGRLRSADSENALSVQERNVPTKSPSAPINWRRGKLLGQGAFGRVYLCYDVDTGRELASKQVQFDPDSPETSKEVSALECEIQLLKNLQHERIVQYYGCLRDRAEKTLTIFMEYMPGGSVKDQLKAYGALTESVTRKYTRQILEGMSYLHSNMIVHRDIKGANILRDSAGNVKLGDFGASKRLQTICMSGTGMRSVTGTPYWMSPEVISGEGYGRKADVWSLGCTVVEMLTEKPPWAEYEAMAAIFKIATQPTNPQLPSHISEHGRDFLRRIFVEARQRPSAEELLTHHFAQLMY
IMP-1 inhibitor: inhibitors of Pseudomonas aeruginosa IMP-1 metallo-beta-lactamase; purified IMP-1, nitrocefin hydrolysis, epi-absorbance fluorescence; inhibition, % at 5.6 µM; actives 0.45% (n = 290,000); AID 1556;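 active means inhibition above the mean plus 3 SD of all compounds in the same screening run, cut at about 4.5% in these data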;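 further: 0% = IMP-1 with DMSO and 100% = DMSO wells lacking enzyme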
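Test system: recombinant IMP-1 enzyme, purified / Medium: HEPES buffer pH 7.1 with ZnSO4 and Brij 35 / Doses: single dose, 5.6 µM / Times: 25 °C, 15 min preincubation, 25 min reaction / Detection: Epi-absorbance via hydrolysed-nitrocefin quenching of white-plate fluorescence, 480/530 nm, EDTA stop / Evaluation: percent inhibition from optical density relative to buffer-blank wells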
* hit, by the source's call; [ ] = another dose, or the depositor's remark.

SMILES	VIM-2 inhibitor	MEKK2 WT-MEK5	MEKK2mut PB1 HTS	MEKK3 PB1 HTS	IMP-1 inhibitor
Cc1ccccc1CSc1nnc([C@@H]2CCCN2)o1	0	102	3	104	5.7*
O=c1oc2c(O)c(O)cc3c(=O)oc4c(O)c(O)cc1c4c23	0	68	-9	85	6.1*
COc1cc(Cn2nnc3ccccc32)ccc1O	-2	99	1	95	-2
COC(=O)c1c(-c2cccnc2)csc1NC(=O)c1cc(C)on1	9.7*	98	3	101	-3
O=C(N/N=C/c1ccc(OC(=O)c2cccc(Br)c2)cc1)c1cccnc1	-1	100	-3	100	9.7*
CN1CCSc2ccc(C(=O)NCc3ccccc3F)cc21	-2	103	1	102	-2
COc1cccc2c1cc1c(=O)n(CC(=O)NCCCN3CCN(C)CC3)nc(C)n12	10*	100	3	98	-2
COc1cc(C(F)(F)F)c(C(=O)N(C)Cc2cccc(Cl)c2)cn1	-2	96	-6	97	-1
O=C(CC(CC(=O)c1ccc(Cl)cc1)c1ccccc1C(=O)O)c1ccc(Cl)cc1	12*	111	7	107	-3
COc1ccc(-c2cc(-c3n[nH]c(=S)n3-c3cccc4ccccc34)[nH]n2)cc1	-2	97	-6	99	-1
Cc1cccc(Cc2nnc(CCC(=O)N3CCCCC3c3nccs3)o2)c1 (stereo not drawn)	1	100	8	101	-2
CCCC(=O)N(Cc1cccnc1)c1nc2c(OC)ccc(Cl)c2s1	1	102	1	100	0
O=C(N/N=C/C(Br)=C/c1ccccc1)c1ccc([N+](=O)[O-])cc1	0	97	2	100	42*
CCN(CC)c1ccc(C=NCCNS(=O)(=O)c2ccc(C)cc2)cc1	-3	-6.0*	7	98	-5
CCc1nn(CC(=O)NCCN2CCOCC2)c(=O)c2cc3c(OC)cccc3n12	8.8*	103	2	103	-1
O=c1oc2ccccc2c2oc3cc(O)c(O)cc3c12	5	99	0	102	-3
O=C(NC1CCS(=O)(=O)C1)C1CCCCN1S(=O)(=O)c1ccc(Cl)cc1 (stereo not drawn)	-2	94	1	98	0
NS(=O)(=O)c1ccc(CCNc2nc(CN3CCOCC3)nc3sc4c(c23)CCC4)cc1	3	105	7	104	-3
Cc1ccccc1C(=O)N1CCc2c([nH]c3ccccc23)C1C(F)(F)F (stereo not drawn)	-2	100	-3	98	-1
Clc1ccccc1CSc1nnc([C@@H]2CCCN2)o1	0	96	-2	94	2
CCCSCCCNC(=O)Cn1nc(CC)n2c(cc3c(OC)cccc32)c1=O	0	107	5	102	9.1*
CC(=O)Nc1ccc(S(=O)(=O)N(C)CC(=O)N/N=C/c2ccc(C(=O)O)cc2)cc1	0	102	2	95	2
O=C(N/N=C/c1ccc(OC(=O)c2cccc(F)c2)cc1)c1cccnc1	1	92	-6	96	4.6*
CCn1cc(C(=O)O)c(=O)c2cc(F)c(N3CCN(C(=S)NC(=O)c4cccc(C)c4)CC3)cc21	-5	92	-4	90	-3
O=C(O)c1cccnc1C(=O)N1CCc2c([nH]c3ccccc23)C1C(F)(F)F (stereo not drawn)	9.4*	102	4	102	-3
SMILES	VIM-2 inhibitor	MEKK2 WT-MEK5	MEKK2mut PB1 HTS	MEKK3 PB1 HTS	IMP-1 inhibitor
O=C1/C(=C/c2ccc(O)c([N+](=O)[O-])c2)SC(=S)N1Cc1ccccc1	-1	90	-4	92	-2
CCOC(=O)c1c(NC(=O)CSc2ncn[nH]2)sc(C(=O)NC)c1C	10.0*	103	-3	100	-1
O=C(N/N=C/c1ccc(OC(=O)c2ccc(Br)cc2)cc1)c1ccncc1	-3	61*[inhibitor]	-41	66*[inhibitor]	7.6*
O=C(NN1C(=O)/C(=C/c2ccc(O)c([N+](=O)[O-])c2)SC1=S)c1ccccc1Cl	-1	96	-13	98	6.0*
COc1ccc(-c2cc(=O)oc3c(C)c(OCC(=O)Nc4cccnc4)ccc23)cc1	0	103	1	106	6.7*
O=C1c2ccccc2C(=O)N1CCCCN(C(=O)c1ccc([N+](=O)[O-])cc1)c1ccc(Cl)cc1	1	108	5	121	37*
c1ccc(-c2nnc3ccc(N4CCC5(CC4)OCCO5)nn23)cc1	8.7*	108	5	106	-2
Cc1ccccc1CN1CCN(Cc2cc3ccccc3o2)CC1CCO (stereo not drawn)	-3	112	9	108	-3
Cc1nc(NCCc2ccc(S(N)(=O)=O)cc2)c2c3c(sc2n1)CCC3	7.9*	97	-2	95	-3
CCOC(=O)c1c(NC(=O)CSc2ncn[nH]2)sc(C)c1C	5	113	2	113	-2
O=C(O)C1C2C=CC(C2)C1C(=O)NCc1ccc(Cl)cc1Cl (stereo not drawn)	-1	109	6	107	7.6*
O=S(=O)(NCCc1cccs1)c1ccc(Br)cc1	1	98	-5	99	5.5*
O=C(O)C1C2C=CC(C2)C1C(=O)NCc1ccccc1F (stereo not drawn)	-3	105	9	107	-1
COCc1n[nH]c(=S)n1-c1cccc2ccccc12	8.0*	98	3	98	-3
COc1ccc(-c2cc(=O)oc3c(C)c(OCC(=O)N(C)C)ccc23)cc1	2	103	7	105	-3
CC(Cc1ccccc1)C(=O)Nc1ccccc1 (stereo not drawn)	-4	98	5	92	-4
COc1cc(/C=C2\SC(=S)N(NC(=O)c3ccccc3O)C2=O)ccc1O	-4	93	-2	96	-8
O=C(N/N=C/c1cccnc1)c1cccc(F)c1	-2	100	4	101	-4
Cc1ccccc1NS(=O)(=O)c1ccc2[nH]cc(C(=O)N(C)Cc3ccco3)c(=O)c2c1	1	95	-5	96	4.5*
COc1ccc(C(=O)C[n+]2ccc3c(c2)nc(-c2ccccc2)n3C)cc1	-4	103	1	104	-5
O=C(NN1C(=O)/C(=C/c2ccc(O)cc2)SC1=S)c1ccccc1O	1	101	0	105	4.8*
COc1ccc(/C=N/NC(=O)CN(C)S(=O)(=O)c2ccc(NC(C)=O)cc2)cc1	-2	94	-2	97	31*
COC(=O)c1ccc(N2CCN(C)CC2)c(NC(=O)c2sc3ccccc3c2Cl)c1	7	172*	22	111	1
Cc1ccccc1CN1CCN(Cc2cc(=O)c3ccccc3[nH]2)CC1CCO (stereo not drawn)	-2	102	1	99	8.3*
COc1ccc(CC(=O)Nc2ccccc2C(=O)N2CCCC2)cc1	-3	101	3	101	-4
